Series [1] has as its system female Wistar rats. The following applies: initial studies; cited from earlier work.
Series [2] can be described thus: Plasma stability, rabbit plasma. In kind it is in vitro ADME. In short, it runs like this: (§1)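 K2-EDTA plasma from male animals of each species was incubated with the test compound (1 µM) at 37 °C for 0–4 h, with propantheline bromide (1 µM) as control. Intact compound remaining was measured by LC-MS to give the half-life.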
Series [3] deals with plasma proteins. Kind of series: Plasma protein binding by rapid equilibration dialysis. In kind it is in vitro ADME, rat. The gist of the method: (§2)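 Rapid equilibrium dialysis used K2-EDTA plasma from male animals of each species. The test compound (5 µM) was incubated for 2 h at 37 °C, with propranolol (1 µM) as control. Samples were analysed by LC-MS/MS, with response taken as the analyte-to-internal-standard peak area ratio. Unbound fraction = receiver-side response / donor-side response.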

The test system of series [4] is plasma proteins. The description is as above. Format: in vitro ADME, mini-pig. The gist of the method: as §2
For series [5], the system named is male and female Sprague Dawley rats. The experiment in a line: 28-Day repeated dose toxicity, intranasal. In kind it is in vivo, rat.
Series [6] is described as follows: Plasma stability, rat plasma. Format: in vitro ADME. In short, it runs like this: as §1
The subject of series [7] is plasma proteins. The experiment in a line: Plasma protein binding by rapid equilibration dialysis. In kind it is in vitro ADME, rabbit. In short, it runs like this: as §2
The subject of series [8] is male and female Wistar rats. Kind of series: Dose range finding, intranasal route. Format: in vivo, rat. The following applies: GLP, 0.2, 1 and 5 mg/kg BW every two days during five days.
The nature of series [9]: Safety of AmyP53 in mice. Format: in vivo, mouse. In short, it runs like this: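 C57BL/6 mice. Preliminary safety run in 5 young (4-month-old) mice: intranasal test compound, then 10 min later stereotaxic SNpc injection of test compound, then daily intranasal dosing for 7 days. Full study used 7 per group: saline, human α-synuclein protofibrils (50 µM in 0.9% NaCl, pre-incubated 37 °C for 3 days), or protofibrils plus test compound (100 µM). Injections were bilateral into the SNpc, 2.5 µL, under isoflurane. The co-treated group then received daily intranasal dosing for 35 days.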

Series [10] can be described thus: Plasma stability, dog plasma. In kind it is in vitro ADME. In short, it runs like this:
as §1

Series [11] is described as follows: Plasma stability, mini-pig plasma. In kind it is in vitro ADME. The gist of the method:
as §1

Series [12] deals with plasma proteins. The experiment in a line: Plasma protein binding by rapid equilibration dialysis. Format: in vitro ADME, dog. The gist of the method: as §2
For series [13] the following is noted: cited from earlier work.
The subject of series [14] is male and female New Zealand White rabbits. Kind of series: 14-Day repeated tolerability/toxicity study, intranasal. In kind it is in vivo, rabbit. The following applies: male and female rabbits, 0.1, 1 and 5 mg/kg BW/day, 14 days. The gist of the method: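 GLP study run by a contract lab. Male and female New Zealand White rabbits were dosed intranasally with the test compound daily for 14 days at 0.1, 1.0 and 5.0 mg/kg body weight/day, followed by a 14-day recovery period, with toxicokinetics. Read-outs: local reaction, mortality, clinical signs, body weight, food consumption, clinical pathology, ophthalmoscopy, organ weight, haematology, coagulation, clinical chemistry and histopathology of a full tissue list.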

The target of series [15] is mini-pig plasma proteins. The experiment in a line: rapid equilibration dialysis.
For series [16], the target named is dog plasma proteins. The experiment in a line: rapid equilibration dialysis.
The target in series [17] is rat plasma proteins. The experiment in a line: rapid equilibration dialysis.
The target in series [18] is rabbit plasma proteins. The experiment in a line: rapid equilibration dialysis.
Setting [19] is: 5 mice, intranasal, then SNpc injection of AmyP53, then 7 days daily intranasal.
Setting [20] is: 35-day treatment, SNpc co-injection then daily intranasal, n = 7 per group.
Where [21] appears, read: rats, intranasal administration.
The mark [22] stands for this setting: K2-EDTA plasma from male animals, 400 µL, 1 µM, 37 °C, 0–4 h, cold acetonitrile quench, LC-MS/MS.
Where [23] appears, read: RED, K2-EDTA plasma from male animals, 2 h at 37 °C, AmyP53 5 µM, Propanolol 1 µM, LC-MS/MS.

Ends that are not written are not given here.

The values below come from PMC11914484 (Scientific Reports, 2025).

The half-life is how long it takes for the measured level to halve. Read a high half-life as slow decline. Usually fraction unbound stands for the share of the substance not bound to proteins or other matrix. Low readings indicate extensive binding, high ones weak binding.

KEGVLYVGHHTK [AmyP53]: the “maximal tolerated dose, one-week intranasal administration” value in series [1] is recorded as over 5 mg/kg body weight. Moreover, the “maximal tolerated dose, one-week intravenous administration” value in series [1] is reported as over 80 mg/kg. Besides, the half-life at 1 µM was 10 h in series [2] (male, rabbit, K2-EDTA plasma); 13.1 h in series [6] (male, rat, K2-EDTA plasma); 1.38 h in series [10] (male, dog, K2-EDTA plasma); 6.07 h in [11] (male, pig, K2-EDTA plasma). In addition, the fraction unbound at 2 h, 5 µM in [3] (male, rat, K2-EDTA plasma) is 0.066; in [4] (male, pig, K2-EDTA plasma), 0.186; in series [7] (male, rabbit, K2-EDTA plasma) it was 0.183; in series [12] (male, dog, K2-EDTA plasma), 0.154. For the same molecule, the “intranasal no-observed adverse effect level (NOAEL)” value in series [5] (male and female Sprague Dawley rats, GLP, every day for 28 days followed by 14 days of recovery) is given as 5 mg/kg BW/day. Besides, the “tolerability of repeated intranasal administration, 28 days” value in series [5] (male and female rats, 0.1, 1.0 and 5.0 mg/kg body weight/day, 28 days and 14 days of recovery) is listed as “well tolerated”. In addition, in series [8], the “maximal intranasal dose without any signs of toxicity or dysfunction” value is “The maximal intranasal dose of AmyP53 without any signs of toxicity or dysfunction, is greater or equal to 5 mg/kg BW in both male and female Wistar rats”. In addition, the “body mass, preliminary safety assessment” value in [9] (setting [19]) was “stable”. In series [9] (setting [19]), the “overall result of preliminary safety assessment” value is recorded as “safe”. Also, the “effect on body weight of treated mice” value in series [9] (setting [20]) was “did not display any significant effect”. Also, in series [9] (setting [20]), the “impact on overall behavior” value is “did not induce any negative impact”. The “half-life of AmyP53 in the brain” value in [13] (approximate statement in discussion) is “about 1 h”. In addition, in series [13] (setting [21]), the “Cmax in brain tissue” value was 1.766 µg/mL. For the same molecule, the “T1/2 in brain tissue” value in [13] (setting [21]) is 1.02 h. In [13] (setting [21]), the “Tmax in brain tissue” value is given as 5 min. In addition, the “toxicity / tolerability of repeated intranasal administration in rabbits” value in [14] is reported as “no systemic or local toxicity”.

On to `CC(C)[N+](C)(CCOC(=O)C1c2ccccc2Oc2ccccc21)C(C)C` [Propantheline, Propantheline bromide, reference compound], for which, in series [2] (setting [22]), the “t1/2 in rabbit plasma” value is 0.283 h. The “t1/2 in rat plasma” value in [6] (setting [22]) amounted to 3.78 h. In series [10] (setting [22]), the “t1/2 in dog plasma” value turned out to be 1.73 h. Besides, in [11] (setting [22]), the “t1/2 in mini-pig plasma” value was 2.98 h.

Consider `CC(C)NCC(O)COc1cccc2ccccc12` (stereo not shown) [Propranolol, reference compound], for which the “bound to plasma protein %, rat plasma” value in [3] (setting [23]) was 89.8 ±0.1%. Moreover, in series [4] (setting [23]), the “bound to plasma protein %, mini-pig plasma” value is listed as 85.2 ±0.9%. For the same molecule, in series [7] (setting [23]), the “bound to plasma protein %, rabbit plasma” value is given as 74.8 ±1.1%. For the same molecule, the “bound to plasma protein %, dog plasma” value in series [12] (setting [23]) worked out at 86.5 ±1.0%.

Consider KEGVLYVGHHTK [AmyP53], for which the bound to plasma protein % in series [15] was 81.4%; in [16], 84.6%; in series [17], 93.4%; in [18] it was 81.7%.
